Laboratory results: ChEMBL document CHEMBL1926607 (J Med Chem, 2011)

What was measured:
[1] = molecular target: 5-hydroxytryptamine receptor 2A (Rattus norvegicus, UniProt P14842); test: Displacement of [3H]ketanserin from 5HT2A receptor in Sprague-Dawley albinus rat frontal cortex membranes after 15 mins; assay type: cell membranes, Membrane
Procedure, shortened: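 Rat frontal cortex membranes (male Sprague–Dawley, 180–200 g). Nonspecific binding was set with 1 μM cinanserin.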

[2] = molecular target: 5-hydroxytryptamine receptor 7 (Rattus norvegicus, UniProt P32305); test: Displacement of [3H]-5-CT from 5HT7 receptor in Sprague-Dawley albinus rat hyphalamic membranes after 120 mins; assay type: cell membranes, Membrane
D(2) dopamine receptor = D(2) dopamine receptor (Rattus norvegicus, UniProt P61169); test: Displacement of [3H]spiperone from dopamine D2 receptor in Sprague-Dawley albinus rat striatal membranes after 15 mins; assay type: cell membranes, Membrane
[3] = molecular target: T1, 5-hydroxytryptamine receptor 1A (Homo sapiens) (UniProt P08908); test: Agonist activity at human 5HT1A receptor expressed in human HeLa cells assessed as inhibition of forskolin-stimulated cAMP production pretreated 20 mins before forskolin challenge measured after 2 hrs by RIA relative to control; assay type: functional, cell-based
T1 sequence (whole entry): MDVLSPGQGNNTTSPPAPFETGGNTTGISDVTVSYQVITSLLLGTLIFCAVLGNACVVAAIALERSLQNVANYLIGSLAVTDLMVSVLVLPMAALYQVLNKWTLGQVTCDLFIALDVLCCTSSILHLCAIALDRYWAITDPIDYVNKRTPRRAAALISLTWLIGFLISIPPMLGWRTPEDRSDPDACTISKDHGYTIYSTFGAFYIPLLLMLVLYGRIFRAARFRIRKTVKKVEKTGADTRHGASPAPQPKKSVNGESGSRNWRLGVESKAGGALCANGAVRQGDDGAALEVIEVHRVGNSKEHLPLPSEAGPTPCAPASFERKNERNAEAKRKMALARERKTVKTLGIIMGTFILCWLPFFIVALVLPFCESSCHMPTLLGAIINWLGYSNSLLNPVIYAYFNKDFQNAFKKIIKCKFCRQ

[4] = molecular target: T2, Adrenergic receptor alpha-1 (Rattus norvegicus, UniProt P15823+P23944+P43140); test: Displacement of [3H]prazosin from alpha1 adrenoceptor in Sprague-Dawley albinus rat cerebral cortex membranes after 30 mins; assay type: cell membranes, Membrane
T2 sequence (P15823 whole entry): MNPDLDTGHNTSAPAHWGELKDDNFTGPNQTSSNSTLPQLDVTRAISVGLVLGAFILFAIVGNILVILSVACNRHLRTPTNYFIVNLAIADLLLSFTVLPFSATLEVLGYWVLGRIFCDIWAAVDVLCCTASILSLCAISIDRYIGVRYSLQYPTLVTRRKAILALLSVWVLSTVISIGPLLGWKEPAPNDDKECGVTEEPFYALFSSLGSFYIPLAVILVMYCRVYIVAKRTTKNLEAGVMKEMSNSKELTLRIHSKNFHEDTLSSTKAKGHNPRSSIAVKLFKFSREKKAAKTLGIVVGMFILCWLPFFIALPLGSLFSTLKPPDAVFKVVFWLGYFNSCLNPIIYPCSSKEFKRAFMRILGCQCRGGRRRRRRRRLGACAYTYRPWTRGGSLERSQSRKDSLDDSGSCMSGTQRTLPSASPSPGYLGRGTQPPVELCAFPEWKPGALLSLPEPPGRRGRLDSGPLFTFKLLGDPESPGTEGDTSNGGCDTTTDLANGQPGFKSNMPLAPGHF
T2 sequence (P23944 whole entry): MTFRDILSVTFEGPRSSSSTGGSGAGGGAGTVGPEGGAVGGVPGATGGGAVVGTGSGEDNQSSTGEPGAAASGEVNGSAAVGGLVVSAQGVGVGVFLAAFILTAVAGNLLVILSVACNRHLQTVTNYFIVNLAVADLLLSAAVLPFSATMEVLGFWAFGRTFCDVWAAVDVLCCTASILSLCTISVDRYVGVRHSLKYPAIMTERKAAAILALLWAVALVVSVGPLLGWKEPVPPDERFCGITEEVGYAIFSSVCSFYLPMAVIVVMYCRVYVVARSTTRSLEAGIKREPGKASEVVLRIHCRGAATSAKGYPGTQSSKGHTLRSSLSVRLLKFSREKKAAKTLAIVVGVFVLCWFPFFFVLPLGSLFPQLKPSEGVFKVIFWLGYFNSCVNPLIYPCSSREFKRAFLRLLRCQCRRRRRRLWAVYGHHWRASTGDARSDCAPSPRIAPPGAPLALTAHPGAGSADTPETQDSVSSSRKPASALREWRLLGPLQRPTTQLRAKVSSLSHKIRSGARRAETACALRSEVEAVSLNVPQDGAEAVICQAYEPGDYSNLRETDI
T2 sequence (P43140 whole entry): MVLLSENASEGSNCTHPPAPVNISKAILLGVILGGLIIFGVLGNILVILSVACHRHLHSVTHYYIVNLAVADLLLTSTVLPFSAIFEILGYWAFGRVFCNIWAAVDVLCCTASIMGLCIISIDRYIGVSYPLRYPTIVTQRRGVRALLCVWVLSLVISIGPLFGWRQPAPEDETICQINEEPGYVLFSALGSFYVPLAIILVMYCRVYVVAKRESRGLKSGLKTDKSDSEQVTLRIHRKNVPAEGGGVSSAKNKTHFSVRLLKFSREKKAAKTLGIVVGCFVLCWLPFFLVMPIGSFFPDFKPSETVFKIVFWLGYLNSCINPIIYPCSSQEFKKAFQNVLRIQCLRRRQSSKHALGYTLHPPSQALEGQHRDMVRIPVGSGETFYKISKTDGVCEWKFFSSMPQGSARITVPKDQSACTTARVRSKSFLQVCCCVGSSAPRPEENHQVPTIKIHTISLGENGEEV
Procedure, shortened: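 Rat cerebral cortex membranes (about 250 μg protein; male Sprague–Dawley, 180–200 g) in 50 mM Tris-HCl with 10 mM MgCl2, pH 7.4. Incubation was 30 min at 25 °C with 0.2 nM [3H]prazosin and six competitor concentrations. Nonspecific binding was set with 10 μM phentolamine.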

Chain of 5-hydroxytryptamine receptor 7 (P32305 whole entry): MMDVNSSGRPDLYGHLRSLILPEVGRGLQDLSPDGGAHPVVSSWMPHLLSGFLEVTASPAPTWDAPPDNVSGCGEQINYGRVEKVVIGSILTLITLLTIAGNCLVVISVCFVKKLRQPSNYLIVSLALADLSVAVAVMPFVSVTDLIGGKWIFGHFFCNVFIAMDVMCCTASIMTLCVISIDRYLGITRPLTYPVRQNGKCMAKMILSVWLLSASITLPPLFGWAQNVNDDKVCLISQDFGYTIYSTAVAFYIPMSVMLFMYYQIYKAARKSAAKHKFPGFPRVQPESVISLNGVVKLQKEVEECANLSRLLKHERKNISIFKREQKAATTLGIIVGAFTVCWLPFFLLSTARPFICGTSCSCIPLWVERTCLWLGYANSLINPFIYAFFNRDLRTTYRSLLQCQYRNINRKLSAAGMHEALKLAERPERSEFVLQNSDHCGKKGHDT
Chain of 5-hydroxytryptamine receptor 2A (P14842 whole entry): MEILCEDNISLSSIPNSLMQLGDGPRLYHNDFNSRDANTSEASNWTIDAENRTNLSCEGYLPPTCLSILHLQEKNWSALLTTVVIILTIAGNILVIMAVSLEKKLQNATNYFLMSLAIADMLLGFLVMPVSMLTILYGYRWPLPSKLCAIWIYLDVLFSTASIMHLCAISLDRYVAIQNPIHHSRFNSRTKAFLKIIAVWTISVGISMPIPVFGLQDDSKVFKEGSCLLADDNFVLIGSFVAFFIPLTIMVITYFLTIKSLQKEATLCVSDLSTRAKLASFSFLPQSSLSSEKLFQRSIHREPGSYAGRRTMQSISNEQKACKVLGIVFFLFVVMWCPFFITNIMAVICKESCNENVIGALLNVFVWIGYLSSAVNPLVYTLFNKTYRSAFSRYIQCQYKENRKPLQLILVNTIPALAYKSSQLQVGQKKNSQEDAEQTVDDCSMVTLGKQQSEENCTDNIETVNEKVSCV
Chain of D(2) dopamine receptor (P61169 whole entry): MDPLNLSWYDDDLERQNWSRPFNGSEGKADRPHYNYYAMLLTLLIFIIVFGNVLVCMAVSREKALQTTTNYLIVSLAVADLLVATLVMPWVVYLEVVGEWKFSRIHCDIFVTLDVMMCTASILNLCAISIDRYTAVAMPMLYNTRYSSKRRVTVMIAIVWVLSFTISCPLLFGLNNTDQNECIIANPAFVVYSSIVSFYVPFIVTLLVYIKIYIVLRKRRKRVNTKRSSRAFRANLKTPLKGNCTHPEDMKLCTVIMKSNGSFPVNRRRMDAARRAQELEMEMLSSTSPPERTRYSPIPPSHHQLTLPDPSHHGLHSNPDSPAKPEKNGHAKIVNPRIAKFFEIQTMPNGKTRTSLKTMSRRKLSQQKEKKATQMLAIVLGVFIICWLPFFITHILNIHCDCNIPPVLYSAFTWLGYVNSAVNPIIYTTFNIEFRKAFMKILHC

## Cl.O=C1C2CCCN2C(=O)CN1CCCCNCC1CCc2ccccc2O1 (stereo not given)
[1]
  Ki: > 1000 nM
[2]
  Ki: 418 nM
D(2) dopamine receptor
  Ki: > 1000 nM
[3]
  Emax: 87.6%
[4]
  Ki: 107 nM
